Compound activity (PubChem BioAssay)
Rows were chosen to be rich in hits. Some 2.4% of all compounds tested hit in one or more screens of this group.
MPTP block – blocks calcium-induced mitochondrial swelling | AID 602449 | actives 1.4% (n = 360,000) | isolated mouse mitochondria, Ca2+ swelling absorbance, 30 min | inhibition, % at 10 µM;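 active means inhibition of 50% or more, scaled per plate between neutral and stimulator controls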
NR2E3 ag-1 – agonists of human NR2E3 nuclear receptor | Q9Y5X4 | CHO-S Gal4-NCOR/VP16-NR2E3 two-hybrid, luciferase | inhibition of corepressor binding, % at 3.98 µM | actives 0.35% (n = 360,000) | AID 602229;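 active means inhibition above the mean of all tested compounds plus 3 SD, cut at about 70% in these data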;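 further: higher means lower luciferase signal from less NR2E3 corepressor binding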
Target sequence (Q9Y5X4 whole entry, looked up, the tested form may be a part): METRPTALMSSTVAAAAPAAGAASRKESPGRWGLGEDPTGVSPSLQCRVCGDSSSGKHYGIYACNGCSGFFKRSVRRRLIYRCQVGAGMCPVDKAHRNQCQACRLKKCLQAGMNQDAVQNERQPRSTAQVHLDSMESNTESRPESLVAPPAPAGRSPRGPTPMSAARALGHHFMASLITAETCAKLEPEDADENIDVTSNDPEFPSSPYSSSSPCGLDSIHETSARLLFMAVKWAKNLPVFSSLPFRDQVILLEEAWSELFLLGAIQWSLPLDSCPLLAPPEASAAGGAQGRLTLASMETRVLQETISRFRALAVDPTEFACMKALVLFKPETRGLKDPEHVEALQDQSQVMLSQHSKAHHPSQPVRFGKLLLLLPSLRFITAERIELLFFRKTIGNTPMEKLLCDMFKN
Jurkat NFkB inh – inhibitors of the PMA/ionomycin-induced NF-kB reporter in Jurkat cells. PMA/ionomycin-induced NF-kB luciferase reporter, luminescence. inhibition, % at 4 µM. actives 0.53% (n = 330,000). AID 435003; in the data active means inhibition above about 50%
aDG glyco up – alpha-DG glycosylation activation | Pro5-aDG cells, alpha-DG glycosylation AlphaScreen (IIH6); 0% Pro5, 100% B10-LARGE cell signal | activation, % at 10 µM | actives 0.22% (n = 360,000);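 active means activation of at least 8% versus controls, or a plate z-score of at least 8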;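 further: Pro5 are CHO cells carrying HIG-tagged alpha-DG that lacks glycosylation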
NR2E3 ag-2 – NR2E3 (human) agonism | Q9Y5X4 | GST-NR2E3/biotin-RetCOR TR-FRET, 1536-well | inhibition of corepressor binding, % at 4.78 µM | actives 0.12% (n = 320,000) | AID 2300;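 active means percent inhibition above the cutoff of mean plus 3 SD of all tested compounds, set per screening campaign, cut at about 20% in these data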
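System: GST-NR2E3 and biotin-RetCOR proteins; probe or stimulus: 7 nM biotin-RetCOR; doses: compound at 4.8 µM, single dose; schedule: Compound–protein incubation for 5 h at 4 °C; detection: time-resolved FRET; read-out: percent inhibition; controls: biotin wells as high control, 0.6% DMSO wells as low control; format: 1536-well plates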
697 NFkB inh – lowers PMA/ionomycin-induced NF-kB signal in 697 B cells | 697 B-cell NF-kB luciferase reporter, 16 h | actives 0.33% (n = 330,000) | AID 435022 | inhibition, % at 4 µM; in the data active means inhibition above about 35%
Rh123 counter – membrane potential counter-screen of mitochondrial pore inhibitors; isolated mitochondria, Rhodamine 123 fluorescence; inhibition, % at 10 µM; AID 624504; shares compounds with MPTP block; actives 78% (n = 5,000); in the data active means inhibition above about 22%
MPTP abs DR – dose response confirmation of mitochondrial permeability transition pore inhibitors; shares compounds with MPTP block; isolated mitochondria swelling, absorbance; IC50, µM; actives 58% (n = 780); AID 651561; in the data active means IC50 below about 20 µM
MPTP cs DR – counter-screen for mitochondrial permeability transition pore inhibitors, dose response. AID 651564. IC50, µM. actives 49% (n = 780). shares compounds with MPTP block. isolated mitochondria counterscreen, fluorescence read-out; in the data active means IC50 below about 80 µM
Large screens that a line does not name were inactive (follow-up assays come after a bar, where shown); ! = repeats disagree.

O=C(Nc1ccccc1)c1cc(C2COCCN2C(=O)c2ccccn2)on1 (stereo unspecified)	none (no result: Jurkat NFkB inh, NR2E3 ag-2, 697 NFkB inh)
COc1ccc(S(=O)(=O)N(C)C[C@@H]2Oc3c(NS(=O)(=O)c4cn(C)cn4)cccc3C(=O)N([C@@H](C)CO)C[C@@H]2C)cc1	none (no result: NR2E3 ag-2)
CCCn1c(SCC(=O)Nc2nnc(C(C)C)s2)nc2c1c(=O)n(C)c(=O)n2C	none
Cc1ccc2nc(N(CCCN(C)C)C(=O)CCc3ccccc3)sc2c1	MPTP block 102 (no result: Jurkat NFkB inh, 697 NFkB inh) | Rh123 counter inactive | MPTP abs DR 3.7 | MPTP cs DR inactive
CCCN(CC(=O)Nc1cccc(Br)c1)CC(=O)Nc1ccc(F)c(F)c1F	MPTP block 74 | Rh123 counter 75
CN(C)CCNC(=O)c1ccc(Sc2ccc(Br)cc2)c([N+](=O)[O-])c1	MPTP block 101.9, aDG glyco up 3.6 | Rh123 counter inactive | MPTP abs DR 5.77 | MPTP cs DR inactive
COCCN(C(=O)COC(=O)CSc1ccc2ccccc2c1)c1c(N)n(Cc2ccccc2)c(=O)[nH]c1=O	none
Oc1cccc(C(O)CNCc2ccc(-c3ccccc3)cc2)c1 (stereo unspecified)	MPTP block 92 | Rh123 counter inactive | MPTP abs DR 4.2 | MPTP cs DR 51
O=c1oc2c(-c3ccc([N+](=O)[O-])cc3)cc(O)cc2s1	MPTP block 78.4 | Rh123 counter 55.4
CC(C)C[C@@H](CN)NC(=O)c1nc[nH]c1C(=O)N[C@@H](CC(C)C)C(=O)CNC[C@H](C)NC(=O)c1nc[nH]c1C(=O)N[C@@H](CC(C)C)C(=O)O	none (no result: Jurkat NFkB inh, NR2E3 ag-2, 697 NFkB inh)
CCOC(=O)C(=O)NNc1ccccc1OC	none
Cc1ccc(NC(=O)c2sc3ncn(CC(=O)N4CCN(c5ccccn5)CC4)c(=O)c3c2C)cc1Cl	none
Cc1ccc(NC(=O)Nc2nnc(CSCCOc3ccc(Cl)cc3)s2)cc1	MPTP block 60.3 | Rh123 counter inactive | MPTP abs DR inactive | MPTP cs DR <2.5
O=C(CCSc1ccc(Cl)c(Cl)c1)NC12CC3CC(CC(C3)C1)C2	MPTP block 52 | Rh123 counter 45
N#Cc1c(NC(=S)NC(=O)Cc2cccs2)sc2c1CCCCC2	MPTP block 84.0 | Rh123 counter 74.1
Cc1onc(-c2ccccc2Cl)c1C(=O)N1CCN(C=O)CC1	none
CO/N=C/C(C#N)c1ncc(C(F)(F)F)cc1Cl (stereo unspecified)	MPTP block 99 | Rh123 counter 92
CCOC(=O)c1ccc(N/N=C/c2cc(Br)cc([N+](=O)[O-])c2O)cc1	MPTP block 74.4 | Rh123 counter 21.4
N#C/C(=C\c1cccc(Oc2ccc(C(F)(F)F)cc2[N+](=O)[O-])c1)c1nc2ccccc2[nH]1	MPTP block 155.2 | Rh123 counter 105.0
Cc1cccc(CNC(=O)C2CCC(=O)N(CC3CCCCC3)C2)c1 (stereo unspecified)	none (no result: Jurkat NFkB inh, NR2E3 ag-2, 697 NFkB inh)
Nc1nonc1C(=O)NCCN=Cc1cc(Cc2ccccc2)cc(Br)c1O	MPTP block 63.5 | Rh123 counter 31.3
Cc1cc(OCC(=O)N2CCC(C(=O)O)CC2)c2c(C)cc(=O)oc2c1	none
O=[N+]([O-])c1ccc(N2CCCCC2)nc1N1CCCCC1	none
Cc1ccc2nc(N(CCN(C)C)C(=O)/C=C/c3cccs3)sc2c1	MPTP block 98.6 | Rh123 counter inactive | MPTP abs DR 7.53 | MPTP cs DR inactive
Cc1ccc(/C=C2\SC(=S)N(/N=C/c3cc([N+](=O)[O-])ccc3O)C2=O)o1	MPTP block 72 | Rh123 counter inactive
S=C(NCCc1ccccc1)Nc1ccc(Cl)cc1	MPTP block 100.2 | Rh123 counter 90.0
O=C(Nc1cccc(Cl)c1)C1=Cc2cc(Cl)ccc2OC1	MPTP block 95 | Rh123 counter 110
Cc1csc2ncnc(N3CCN(C(=O)Nc4ccc(OC(F)(F)F)cc4)CC3)c12	MPTP block 89.9 | Rh123 counter 89.3
CNS(=O)(=O)c1cc(NC(=O)c2cncn2-c2ccccc2)ccc1C	none
CN(C)S(=O)(=O)c1ccc(C(=O)NCc2cccs2)cc1	none
COc1cc2cc(C(c3nnnn3C3CCCC3)N3CCCCC3)c(=O)[nH]c2cc1OC (stereo unspecified)	none
FC(F)(F)c1cccc(NC(=S)NCc2ccccn2)c1	none
CC(=O)c1cccc(OCC(O)CNCCOc2ccc(C)cc2)c1 (stereo unspecified)	none
O=C(Nc1ccc(Cl)cc1)c1cnc(-c2ccccc2)nc1-c1ccccc1	MPTP block 73 | Rh123 counter 36
COc1ccc(NC(=S)NCc2cccnc2)cc1	none
Cc1ccc(NC(=O)CCCNC(=O)c2ccc(Cl)cc2)c(Br)c1	none
Cc1cc(C)cc(NC(=O)C(Sc2nnc(C)c(=O)[nH]2)c2ccccc2)c1 (stereo unspecified)	none
COc1ccc(Cl)c(N2CCN(CCCNC(=O)Nc3ccc(C)cc3)CC2)c1	MPTP block 80 | Rh123 counter inactive | MPTP abs DR 9.4 | MPTP cs DR 37
CC1CN(C(=O)COC(=O)COc2ccc(C#N)cc2)CC(C)O1 (stereo unspecified)	none
Cc1noc(/C=C/N(C)C)c1S(=O)(=O)N1CCC(C(=O)NC(C)(C)C)CC1	none
Cc1noc(C)c1S(=O)(=O)N(C)C[C@H]1OCc2cn(nn2)CCCC(=O)N([C@H](C)CO)C[C@@H]1C	none (no result: Jurkat NFkB inh, NR2E3 ag-2, 697 NFkB inh)
Cc1ccc(NC(=S)NNC(=O)c2ccc(N3CCOCC3)c([N+](=O)[O-])c2)cc1Cl	MPTP block 88.0 | Rh123 counter 55.9
FC(F)(F)c1cccc(NC(=S)Nc2ccc(Cl)cc2Cl)c1	MPTP block 98.3 | Rh123 counter 108.6
O=[N+]([O-])c1c(Nc2ccccc2O)cc(Cl)c2nonc12	none (no result: NR2E3 ag-2)
CCCC1C2C(=O)N(c3cccc(C)c3)C(=O)C2ON1c1ccccc1 (stereo unspecified)	none
O=C1/C(=C/c2ccc(O)c([N+](=O)[O-])c2)SC(=S)N1Cc1ccccc1	MPTP block 72.7 | Rh123 counter 55.2
CN(C)CCNC(=O)c1cc2c(s1)-c1ccccc1OC2	MPTP block 60 | Rh123 counter inactive | MPTP abs DR 14 | MPTP cs DR inactive
CCc1ccc(OCC(=O)NC(NC(=S)Nc2ccc(Cl)cc2)C(Cl)(Cl)Cl)cc1 (stereo unspecified)	MPTP block 98 | Rh123 counter 81
S=C(NCc1cccnc1)Nc1ccc(Oc2ccc(Cl)cc2)cc1	MPTP block 80 | Rh123 counter 66
N#CC(=C1C=C(Br)C(=NO)C=C1Cl)c1cccc2ccccc12	MPTP block 76 (no result: Jurkat NFkB inh, NR2E3 ag-2, 697 NFkB inh) | Rh123 counter 57
